Reference: article PMC3204787 (Biochemistry, 2011)
pIC50, pKi: −log10 of the molar value.

Legend:
[1] = target: T1, wild type HIV-1 RT (Human immunodeficiency virus type 1 group M subtype B, UniProt P03366); assay: Inhibition of reverse transcription by ddNTP inhibitors, wild-type enzyme; format: biochemical; conditions: WT; for pKi: 37 °C 3 min; for pIC50: IC50=Ki(1+[S]/Km)
[2] = target: T2, HIV-1 RT Q91A (Human immunodeficiency virus type 1 group M subtype B, UniProt P03366, Q690A); assay: Inhibition of reverse transcription by ddNTP inhibitors, Q91A mutant; format: biochemical; conditions: for pKi: 37 °C 3 min; for pIC50: IC50=Ki(1+[S]/Km)
[3] = target: T3, HIV-1 RT Q91N (Human immunodeficiency virus type 1 group M subtype B, UniProt P03366, Q690N); assay: Inhibition of reverse transcription by ddNTP inhibitors, Q91N mutant; format: biochemical; conditions: for pKi: 37 °C 3 min; for pIC50: IC50=Ki(1+[S]/Km)
Method in brief: (§1)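 Recombinant heterodimeric HIV-1 RT (p66 with N-terminally His-tagged p51), mutation present in both subunits, used at 10 nM. The enzyme was preincubated with 100 nM poly rA.dT18 or poly rC-dG18 for 2 min at 25 °C. Synthesis was started with Mg-complexed 10 μM [3H]dTTP or dGTP (1 μCi per assay) plus varied ddTTP or ddGTP, then run 3 min at 37 °C. Reactions were stopped with cold 5% TCA/5 mM PPi, collected on GF/B filters and counted by scintillation. Ki came from percent inhibition using the competitive-inhibitor equation; IC50 = Ki(1+[S]/Km). Three independent experiments.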

[4] = target: T4, HIV-1 RT Q91A+M184V (Human immunodeficiency virus type 1 group M subtype B, UniProt P03366, M783V/Q690A); assay: Inhibition of reverse transcription by ddNTP inhibitors, Q91A+M184V mutant; format: biochemical; conditions: for pKi: 37 °C 3 min; for pIC50: IC50=Ki(1+[S]/Km)
[5] = target: T5, HIV-1 RT Q91N+M184V (Human immunodeficiency virus type 1 group M subtype B, UniProt P03366, M783V/Q690N); assay: Inhibition of reverse transcription by ddNTP inhibitors, Q91N+M184V mutant; format: biochemical; conditions: for pKi: 37 °C 3 min; for pIC50: IC50=Ki(1+[S]/Km)
Method in brief: as §1

[6] = target: T6, HIV-1 RT M184V (Human immunodeficiency virus type 1 group M subtype B, UniProt P03366, M783V); assay: Inhibition of reverse transcription by ddNTP inhibitors, M184V mutant; format: biochemical; conditions: for pKi: 37 °C 3 min; for pIC50: IC50=Ki(1+[S]/Km)
[7] = target: T1, wild type HIV-1 RT; assay: Steady-state kinetics of polymerization, wild-type enzyme; format: biochemical; conditions: WT, 25°C
[8] = target: T2, HIV-1 RT Q91A; assay: Steady-state kinetics of polymerization, Q91A mutant; format: biochemical; conditions: Q91A, 25°C
[9] = test system: HIV-1 RT Q91A; assay: as above; format: biochemical, human immunodeficiency virus type 1; conditions: Q91A vs wild type; poly-rA.dT18 template, dTTP
[10] = target: T3, HIV-1 RT Q91N; assay: Steady-state kinetics of polymerization, Q91N mutant; format: biochemical
Method in brief: (§2)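 Run at 25 °C with 40 nM mutant RT and 100 nM poly rA.dT18 or poly rC.dG18, each prepared by annealing equimolar template and primer at 20 μM. Buffer was 50 mM Tris-HCl pH 7.5, 2 mM MgCl2, 1 mM DTT and 100 μg/mL BSA. Complementary dTTP or dGTP was varied, with [3H]dTTP specific activity set using unlabeled dTTP. Reactions were started with MgCl2 and stopped with ice-cold 5% TCA at set times, then filtered and scintillation-counted. Km and Vmax came from Eadie-Hofstee plots of initial velocities; kcat = Vmax/[E].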

[11] = target: T4, HIV-1 RT Q91A+M184V; assay: Steady-state kinetics of polymerization, Q91A+M184V mutant; format: biochemical; conditions: Q91A+M184V, 25°C
[12] = test system: HIV-1 RT Q91A+M184V; assay: as above; format: biochemical, human immunodeficiency virus type 1; conditions: Q91A/M184V vs wild type; poly-rA.dT18 template, dTTP
[13] = target: T5, HIV-1 RT Q91N+M184V; assay: Steady-state kinetics of polymerization, Q91N+M184V mutant; format: biochemical; conditions: 25°C
Method in brief: as §2

[14] = target: T6, HIV-1 RT M184V; assay: Steady-state kinetics of polymerization, M184V mutant; format: biochemical; conditions: 25°C
[15] = poly rA.dT18 100 nM, dTTP 10 μM
[16] = Poly rA.dT18 template-primer, dTTP substrate
[17] = poly rC-dG18 100 nM, dGTP 10 μM
[18] = Poly rC.dG18 template-primer, dGTP substrate

Structure (SMILES): Cc1cn([C@H]2CC[C@@H](COP(=O)(O)OP(=O)(O)OP(=O)(O)O)O2)c(=O)[nH]c1=O [ddTTP]
- pKi [1, 15]: 8.40
- pIC50 [1, 15]: 7.77
- pKi [2, 15]: 7.12
- pIC50 [2, 15]: 7.00
- pKi [3, 15]: 7.21
- pIC50 [3, 15]: 6.82
- pKi [4, 15]: 7.35
- pIC50 [4, 15]: 7.24
- pKi [5, 15]: 7.92
- pIC50 [5, 15]: 7.44
- pKi [6, 15]: 7.74
- pIC50 [6, 15]: 7.16

Structure (SMILES): Cc1cn([C@H]2C[C@H](O)[C@@H](COP(=O)(O)OP(=O)(O)OP(=O)(O)O)O2)c(=O)[nH]c1=O [dTTP]
- KmdTTP ([7]; Poly rA.dT18 template-primer): 3.0 ± 1.1 µM
- Kcat [7, 16]: 0.39 ± 0.6 s⁻¹
- KmdTTP ([8]; Poly rA.dT18 template-primer): 30.0 ± 3.5 µM
- Kcat [8, 16]: 0.10 ± 0.03 s⁻¹
- decrease in the catalytic efficiency [9]: 21 fold
- KmdTTP ([10]; Q91N, Poly rA.dT18 template-primer, 25°C): 7.0 ± 1.5 µM
- Kcat ([10]; Q91N, Poly rA.dT18 template-primer, dTTP substrate, 25°C): 0.25 ± 0.08 s⁻¹
- KmdTTP ([11]; Poly rA.dT18 template-primer): 37.0 ± 4.0 µM
- Kcat [11, 16]: 0.23 ± 0.07 s⁻¹
- decrease in the catalytic efficiency [12]: 43 fold
- KmdTTP ([13]; Poly rA.dT18 template-primer): 5.0 ± 1.0 µM
- Kcat [13, 16]: 0.27 ± 0.11 s⁻¹
- KmdTTP ([14]; Poly rA.dT18 template-primer): 3.5 ± 1.2 µM
- Kcat [14, 16]: 0.53 ± 0.12 s⁻¹

Structure (SMILES): Nc1nc2c(ncn2[C@H]2CC[C@@H](COP(=O)(O)OP(=O)(O)OP(=O)(O)O)O2)c(=O)[nH]1 [ddGTP]
- pKi [1, 17]: 6.95
- pIC50 [1, 17]: 6.51
- pKi [2, 17]: 6.05
- pIC50 [2, 17]: 5.91
- pKi [3, 17]: 6.32
- pIC50 [3, 17]: 5.96
- pKi [4, 17]: 6.38
- pIC50 [4, 17]: 6.31
- pKi [5, 17]: 6.89
- pIC50 [5, 17]: 6.55
- pKi [6, 17]: 6.39
- pIC50 [6, 17]: 6.05

Structure (SMILES): Nc1nc2c(ncn2[C@H]2C[C@H](O)[C@@H](COP(=O)(O)OP(=O)(O)OP(=O)(O)O)O2)c(=O)[nH]1 [dGTP]
- KmdGTP ([7]; Poly rC.dG18 template-primer): 6.0 ± 1.4 µM
- Kcat [7, 18]: 0.15 ± 0.019 s⁻¹
- KmdGTP ([8]; Poly rC.dG18 template-primer): 25.0 ± 4.0 µM
- Kcat [8, 18]: 0.02 ± 0.006 s⁻¹
- decrease in catalytic efficiency ([10]; Q91N vs wild type, poly rC template, range given jointly for Q91N and Q91N/M184V): 5–10 fold
- KmdGTP ([10]; Q91N, Poly rC.dG18 template-primer, 25°C): 8.0 ± 2.1 µM
- Kcat ([10]; Q91N, Poly rC.dG18 template-primer, dGTP substrate, 25°C): 0.02 ± 0.002 s⁻¹
- KmdGTP ([11]; Poly rC.dG18 template-primer): 57.0 ± 5.0 µM
- Kcat [11, 18]: 0.06 ± 0.010 s⁻¹
- KmdGTP ([13]; Poly rC.dG18 template-primer): 8.0 ± 1.8 µM
- Kcat [13, 18]: 0.04 ± 0.012 s⁻¹
- KmdGTP ([14]; Poly rC.dG18 template-primer): 8.0 ± 2.2 µM
- Kcat [14, 18]: 0.08 ± 0.011 s⁻¹
